{"data": "Measurements collected from several papers", "target": "Serine/threonine-protein kinase pim-3 (PIM3, Homo sapiens, UniProt Q86V86)", "note": "Lines come from different studies, so protocols differ."}
{"SMILES": "N[C@H]1CCN(c2nccc(-c3cnn4ncccc34)n2)C1", "read-out": "binding", "tested at": "1 µM", "remaining binding [%]": 79}
{"SMILES": "COc1ccc2c(O[C@@H]3C[C@H]4C(=O)N[C@]5(C(=O)O)CC5/C=C\\CCCCC[C@H](NC(=O)OC5CCCC5)C(=O)N4C3)cc(-c3csc(NC(=O)C(C)C)n3)nc2c1C (stereo partly shown)", "read-out": "cell-free assay", "technique": "competition with immobilised ligand", "tested at": "1 µM", "remaining binding [%]": 94}
{"SMILES": "F[C@@H]1CCN(c2nccc(-c3cnn4ncccc34)n2)C1", "read-out": "binding", "tested at": "1 µM", "remaining binding [%]": 100}
{"SMILES": "CC(C)(C)c1ccc(-c2nc(CBr)nn2-c2cccc(O)c2)cc1", "read-out": "cell-free assay", "technique": "competition with immobilised ligand", "tested at": "10 µM", "remaining binding [%]": 100}
{"SMILES": "O=C(c1ccc(Nc2ncc(Cl)c(-c3cc4ccccc4s3)n2)cc1)N1CCC(N2CCCC2)CC1", "read-out": "binding", "technique": "competition with immobilised ligand", "tested at": "1 µM", "remaining binding [%]": 75}
{"SMILES": "C[C@@H]1CN(c2cc(-c3nn(C)c4ccc(OC5(C)CC5)cc34)ncn2)C[C@H](C)O1", "read-out": "cell-free assay", "technique": "competition with immobilised ligand", "tested at": "1 µM", "remaining binding [%]": 92}
{"SMILES": "C=CC(=O)N1CCC(C(=O)NCC(=O)N2CCN(c3nc(-c4cnc(N)nc4C(F)F)nc(N4CCOCC4)n3)CC2)CC1", "read-out": "binding", "technique": "competition with immobilised ligand", "tested at": "1 µM", "remaining binding [%]": 97}
{"SMILES": "CN([C@@H]1CCc2c(CC(=O)O)c3cc(S(C)(=O)=O)ccc3n2C1)S(=O)(=O)c1ccc(F)cc1", "read-out": "cell-free assay", "technique": "competition with immobilised ligand", "tested at": "1 µM", "remaining binding [%]": 100}
{"SMILES": "N#Cc1ccccc1CSc1nnc2c(n1)[nH]c1ccccc12", "read-out": "binding", "technique": "competition with immobilised ligand", "tested at": "10 µM", "remaining binding [%]": 74}
{"SMILES": "C[C@@H]1CN(c2ccc3ncc(-c4ccc5[nH]nc(C6CC6)c5c4)n3n2)C[C@H](C)O1", "read-out": "binding", "technique": "competition with immobilised ligand", "tested at": "0.5 µM", "remaining binding [%]": 33}
{"SMILES": "C[C@@H]1CCN(c2nccc(-c3cnn4ncccc34)n2)C1", "read-out": "binding", "tested at": "1 µM", "remaining binding [%]": 92}
{"SMILES": "O=C(NCCCN1CCOCC1)c1ccc(Nc2nccc(-c3cc4ccccc4s3)n2)cc1", "read-out": "binding", "technique": "competition with immobilised ligand", "tested at": "1 µM", "remaining binding [%]": 91}
{"SMILES": "Cc1nccc(COC(=O)N2C[C@@H]3[C@@H](CNC(=O)c4ccc5[nH]nnc5c4)[C@@H]3C2)n1", "read-out": "cell-free assay", "technique": "competition with immobilised ligand", "tested at": "1 µM", "remaining binding [%]": 97}
{"SMILES": "CNC(=O)[C@@H]1CC[C@@H](n2c(-c3ccc4cnccc4c3)nc3ccc(C(=O)NCc4cccc(C(N)=O)c4)cc32)C1", "read-out": "binding", "technique": "competition with immobilised ligand", "tested at": "1 µM", "remaining binding [%]": 100}
{"SMILES": "CCc1ccccc1C(=O)Nc1n[nH]c2c(C)c(F)c(C3C(C#N)=C(C)N(C)C(C)=C3C#N)cc12", "read-out": "cell-free assay", "technique": "competition with immobilised ligand", "tested at": "1 µM", "remaining binding [%]": 100}
{"SMILES": "Cc1cnn2ncc(-c3ccnc(N(C)C)n3)c2c1", "read-out": "binding", "tested at": "1 µM", "remaining binding [%]": 85}
